Activity calls are given as the source filed them. The rule behind the calls is not given here.
Assays:
[1] = Antioxidant activity assessed as trolox equivalent of AAPH-induced peroxyl radical scavenging activity at 1.3 to 13 uM up to 140 mins by ORAC-FL assay; type: functional
Summary of the method: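 ORAC: fluorescein (7.5 nM) decay (ex 485/em 512 nm) followed 140 min at 37 °C. Peroxyl radicals came from 30 mM AAPH in 75 mM phosphate pH 7.4 with 100 µM DTPA, compounds at 1.3-13 µM. Curves normalised to initial fluorescence, and net AUC versus concentration compared with Trolox standard (1.5-24 µM). Three independent determinations, mean ± SD.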

[2] = organism: Mus musculus; test: Antiinflammatory activity in mouse […] cells assessed as reduction in INF-gamma/LPS-induced IL-1beta expression at 5 uM preincubated for 1 hr followed by INF-gamma/LPS addition for 4 hrs by Western blot analysis; type: functional, cell-based
Summary of the method: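 Confluent J774 monolayers preincubated 1 h with compound at 5 µM, then stimulated 4 h at 37 °C, 5% CO₂ with IFN-γ 400 U/mL plus Salmonella enterica LPS 8 µg/mL. Whole-cell lysates resolved by 15% SDS-PAGE and immunoblotted with rabbit anti-IL-1β and Alexa Fluor 680 secondary. Bands quantified by densitometry, with loading checked on paired colloidal-blue gels. Three independent experiments, one-way ANOVA.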

[3] = system: Plasma; test: Inhibition of AAPH-induced oxidation of human plasma derived LDL assessed as reversal of rate of oxygen consumption at 20 uM added after beginning of propagation phase by high-resolution oxygen electrode
[4] = system: Plasma; test: Inhibition of AAPH-induced oxidation of human plasma derived LDL assessed as time of delay for initiation of propagation phase by measuring rate of oxygen consumption at 20 uM added before AAPH addition by high-resolution oxygen electrode
[5] = organism: Mus musculus; test: Antiatherogenic activity in mouse […] cells assessed as foam cell formation by measuring ox-LDL internalization at 2.5 to 5 uM preincubated for 1 hr followed by ox-LDL Dil addition for 4 hrs by Hoechst 3342-staining based fluorescence assay; type: functional
Summary of the method: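 J774 murine macrophages in DMEM with 10% FBS at 80% confluence (~2×10⁵ cells/well) preincubated 1 h with compound (0.3-5 µM range in plate-reader format). DiI-labelled Cu²⁺-oxidised LDL (10 µg/mL) then added for 4 h at 37 °C, 5% CO₂. Cells washed, nuclei stained with Hoechst 3342 (10 µg/mL, 10 min). Read-out is DiI (549/565 nm) to Hoechst (352/461 nm) fluorescence ratio.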

[6] = Cytotoxicity in mouse […] cells assessed as change in cell survival at 0.3 to 5 uM after 2 to 24 hrs by MTT assay; type: cell-based
Summary of the method: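 Confluent J774 cells exposed to compounds in DMEM at 37 °C, 5% CO₂ for 2 h and for 24 h. MTT (0.1 mg/mL in DPBS) then added for 3 h at 37 °C. Formazan dissolved in DMSO/glycine buffer pH 10.5 and absorbance read at 560 nm, with vehicle as reference.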

CC(Cc1ccc(N(C)C)cc1)[N+](=O)[O-] (stereo unspecified)
Activity [1]: 10 equiv
Activity [2]: Active
inhibition [3]: Active
Time [4]: 30 min

C/C(=C/c1ccc(Cl)cc1)[N+](=O)[O-]
Activity [1]: 0.39 equiv

O=[N+]([O-])/C=C\c1ccc(Cl)cc1
Activity [1]: 0.44 equiv

O=[N+]([O-])/C=C\c1ccc2c(c1)OCO2
Activity [1]: 0.72 equiv

O=[N+]([O-])/C=C\c1ccccc1
Activity [1]: 0.29 equiv

O=[N+]([O-])/C=C\c1ccc(Br)cc1
Activity [1]: 0.44 equiv

C/C(=C/c1ccc(N(C)C)cc1)[N+](=O)[O-]
Activity [1]: 5.4 equiv
Activity [2]: Active
Activity [5]: inactive
Activity [6]: Non-Toxic
inhibition [3]: inactive
Time [4]: 20 min

O=[N+]([O-])/C=C\c1cccs1
Activity [1]: 0.43 equiv

CN(C)c1ccc(/C=C\[N+](=O)[O-])cc1
Activity [1]: 4.2 equiv
Activity [2]: Active
Activity [5]: inactive
Activity [6]: Non-Toxic
inhibition [3]: inactive
Time [4]: 20 min

C/C(=C/c1ccc(Br)cc1)[N+](=O)[O-]
Activity [1]: 0.45 equiv

COc1ccc(/C=C\[N+](=O)[O-])cc1
Activity [1]: 0.46 equiv

CN(C)c1ccc(CC[N+](=O)[O-])cc1
Activity [1]: 13 equiv
Activity [2]: Active
inhibition [3]: Active
Time [4]: >40 min

CC(=O)Nc1ccc(CC[N+](=O)[O-])cc1
Activity [1]: 0.26 equiv

C/C(=C/c1ccccc1)[N+](=O)[O-]
Activity [1]: 0.37 equiv

CC(=O)Nc1ccc(/C=C\[N+](=O)[O-])cc1
Activity [1]: 0.63 equiv

COc1ccc(/C=C(/C)[N+](=O)[O-])cc1
Activity [1]: 0.46 equiv

C/C(=C/c1ccc2c(c1)OCO2)[N+](=O)[O-]
Activity [1]: 1.6 equiv

CSc1ccc(/C=C\[N+](=O)[O-])cc1
Activity [1]: 3.5 equiv

CSc1ccc(CC[N+](=O)[O-])cc1
Activity [1]: 2.8 equiv

C/C(=C/c1cccs1)[N+](=O)[O-]
Activity [1]: 0.54 equiv

Source: ChEMBL document CHEMBL4261606, “Inhibition of LDL oxidation and inflammasome assembly by nitroaliphatic derivatives. Potential use as anti-inflammatory and anti-atherogenic agents” (Eur J Med Chem, 2018)
